Bioassay records (PubChem)
An excerpt weighted towards active compounds, which were near 1.2% of everything screened.
GC-A act: GC-A (human) enzyme activation; P16066; HEK293 GC-A cells, cGMP TR-FRET, EC30 ANP; 0% at EC30 ANP, 100% saturating ANP; activation, % at 10 µM; hit rate 0.14% among 370,000; AID 1671463; in the data active means activation above about 40%
Target sequence (P16066 whole entry, looked up): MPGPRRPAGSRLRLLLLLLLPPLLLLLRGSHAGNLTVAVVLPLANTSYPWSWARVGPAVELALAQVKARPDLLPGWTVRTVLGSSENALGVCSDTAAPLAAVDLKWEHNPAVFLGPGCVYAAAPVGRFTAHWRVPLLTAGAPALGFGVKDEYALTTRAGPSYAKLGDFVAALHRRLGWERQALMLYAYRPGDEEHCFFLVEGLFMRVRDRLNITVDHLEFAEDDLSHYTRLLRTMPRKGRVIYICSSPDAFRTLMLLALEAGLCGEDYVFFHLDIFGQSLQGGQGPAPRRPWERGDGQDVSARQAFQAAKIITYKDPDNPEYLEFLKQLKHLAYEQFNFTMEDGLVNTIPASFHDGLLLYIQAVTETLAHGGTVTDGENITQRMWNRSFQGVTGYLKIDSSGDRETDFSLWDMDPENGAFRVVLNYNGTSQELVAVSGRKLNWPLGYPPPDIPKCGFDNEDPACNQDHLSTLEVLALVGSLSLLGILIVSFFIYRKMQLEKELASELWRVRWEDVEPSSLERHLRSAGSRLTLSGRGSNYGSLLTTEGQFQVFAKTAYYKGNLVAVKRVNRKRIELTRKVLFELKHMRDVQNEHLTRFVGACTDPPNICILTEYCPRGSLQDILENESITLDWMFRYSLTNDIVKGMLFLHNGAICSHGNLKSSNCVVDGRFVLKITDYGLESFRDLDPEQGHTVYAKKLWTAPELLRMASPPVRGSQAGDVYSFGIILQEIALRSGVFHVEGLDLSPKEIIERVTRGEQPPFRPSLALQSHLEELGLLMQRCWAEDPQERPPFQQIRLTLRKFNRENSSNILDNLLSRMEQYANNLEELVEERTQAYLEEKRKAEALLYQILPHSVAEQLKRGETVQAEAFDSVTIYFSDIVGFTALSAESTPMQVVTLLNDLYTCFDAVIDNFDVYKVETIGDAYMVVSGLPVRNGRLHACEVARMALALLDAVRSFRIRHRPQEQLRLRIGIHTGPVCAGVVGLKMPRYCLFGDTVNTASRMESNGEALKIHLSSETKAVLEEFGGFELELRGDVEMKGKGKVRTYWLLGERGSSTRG
GC-B act: GC-B (human) receptor activation; hit rate 0.11% among 370,000; P20594; AID 1920062; HEK293-GC-B cells, CNP EC30, cGMP TR-FRET; 0% at EC30 CNP, 100% saturating CNP; activation, % at 10 µM;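 active means activation at 10 µM reaching about 35% in either raw or pattern-adjusted values, limit read from the data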
ARFGAP1 inh: inhibits rat ARF GTPase activating protein 1 | Q62848 | Arfgap1-stimulated ARF1 GTP hydrolysis, GDP FP detection | inhibition, % at 16.5 µM | hit rate 0.26% among 360,000 | AID 651572;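 active means inhibition above a per-plate limit, mean inhibition of low control wells plus 3 SD, cut at about 25% in these data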
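Material: rat Arfgap1 GAP domain (His6, aa 1-136), purified enzyme. Also added: human ARF1(Δ1-17)-GTP substrate. Compound dosing: 16.5 µM single point, 1.26% DMSO. Timing: enzyme reaction 120 min at 25 °C after 20 min preincubation. Signal: GDP detection by fluorescence polarization. Read-out basis: percent inhibition of GAP-stimulated GDP formation, scaled between DMSO and no-Arfgap1 medians.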
CTSL1 counter: counter-screen for PFM18AAP inhibitors: inhibitors of F. hepatica cathepsin L1; inhibition, % at 5.96 µM; recombinant F. hepatica cathepsin L1, Z-Leu-Arg-MCA fluorescence; hit rate 0.49% among 300,000;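 active means inhibition above the mean of all tested compounds plus 3 SD, set per screening campaign, cut at about 17% in these data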
core dimer inh: HCV core protein dimerization inhibition. inhibition, % at 5 µM. hit rate 0.33% among 300,000. TR-FRET GST/Flag-core106 dimerization, 1536-well;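 active means inhibition above the mean of all tested compounds plus 3 SD, set per screening campaign, cut at about 45% in these data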
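Assay system: tagged HCV core106 pair (GST and Flag); medium: KF-containing HEPES buffer, pH 7.45, DTT, CHAPS, BSA; also added: Eu donor and XL665 acceptor anti-tag antibodies; dosing: 5 µM single dose; timing: compound-protein-antibody incubation 4 h at 22.5 °C; signal: TR-FRET 671 and 617 nm emission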
ASAP1 inh: blocks human ASAP1-stimulated Arf1 GTP hydrolysis | GDP FP detection | inhibition, % at 16.5 µM | hit rate 0.19% among 360,000 | AID 624377; in the data active means inhibition above about 25%
Each line names hits and unclear results; the compound was inactive in the other large screens.

CCCCC1=CC2=C(c3ccco3)C(=O)C(C)(OC(=O)c3ccc(OC)cc3)C(=O)C2=CN1C1CCCC1 (stereo not given)	core dimer inh 59 (no result: GC-A act, GC-B act, ARFGAP1 inh, ASAP1 inh)
O=C1CCC(=O)N1CCC(c1ccc(F)cc1)c1ccco1 (stereo not given)	none
Cc1cc(C)c(C#N)c(SCC2COc3ccccc3O2)n1 (stereo not given)	none
CCOC(=O)CC(=O)CSc1nc(-c2ccc3c(c2)OCO3)cc(C(F)(F)F)c1C#N	none (no result: ARFGAP1 inh, ASAP1 inh)
O=C(CC1(O)C(=O)Nc2ccc(Br)cc21)c1ccccc1 (stereo not given)	none (no result: CTSL1 counter, core dimer inh)
O=C(O)c1ccc2c(c1)C(=O)N(c1ccc(OCc3ccccc3)cc1)C2=O	none
COc1cccc(C(=O)NCc2ccco2)c1OC	none
CCN(C[C@H]1N[C@@](Cc2ccccc2)(C(=O)OC)[C@H]2C(=O)N(C)C(=O)[C@@H]12)S(=O)(=O)c1ccc(OC)cc1	none (no result: CTSL1 counter, core dimer inh)
Cc1ccc(NC2=C/C(=N/S(=O)(=O)c3cccs3)c3ccccc3C2=O)cc1C	CTSL1 counter 18.6
CCOc1ccc(C(=O)NCC(=O)OCC(=O)Nc2ccccc2OCC)cc1	none
O=C(NC1CCCCCC1)C1CCC(=O)N(Cc2ccccc2F)C1 (stereo not given)	none
Cc1cccn2c(=O)c3cc(C#N)c(=NC(=O)c4ccco4)n(Cc4ccco4)c3nc12	none
Cc1nnc(N2C(=O)C(=O)/C(=C(/O)c3ccc4c(c3)OCCO4)C2c2ccc([N+](=O)[O-])cc2)s1 (stereo not given)	core dimer inh 48.1
C#Cc1ccc([C@@H]2C=C(C(=O)NCc3ccccc3)O[C@H](OCc3ccc(CO)cc3)C2)cc1	core dimer inh 47
Cc1ccc2nc(N3CCN(C)CC3)c(C#N)cc2c1	none
Cc1occc1C(=O)N=Nc1c(O)[nH]c2ccc(Br)cc12	none (no result: GC-A act, GC-B act, ARFGAP1 inh, ASAP1 inh)
CCOC(=O)c1csc(NC(=O)CSc2nnnn2-c2ccc3c(c2)OCCO3)n1	none
O=C(c1cnn2c(-c3ccccc3)cc(-c3ccccc3)nc12)N1CCN(Cc2ccccc2)CC1	GC-B act 35
Cc1ccc(CN2CCC(C(=O)Nc3ccc(Oc4cccnc4)cc3)CC2)cc1	none (no result: CTSL1 counter, core dimer inh)
CC(C)CCNC(=O)NC(=O)COC(=O)CNC(=O)C1CCCCC1	CTSL1 counter 26
O=C(Nc1cccc(S(=O)(=O)NC2=NCCC2)c1)c1cc(-c2ccco2)nc2ccccc12	core dimer inh 76
COc1ccc(NC(=O)C2C3C=CC4(O3)C2C(=O)N(CCN2CCCCC2)C4C(=O)NC2CCCC(C)C2C)cc1 (stereo not given)	CTSL1 counter 20
Cc1ccc(C2c3[nH]c4ccccc4c3C[C@H]3C(=O)N(c4ccccc4C(=O)N4CCC(C(=O)O)CC4)C(=O)N23)cc1 (stereo not given in full)	none
CC(C)c1nnc(NC(=O)CCS(=O)(=O)c2nc(-c3cccs3)cc(C(F)(F)F)n2)s1	none
CCN(CC(=O)Nc1ccccc1OC)C(=O)COc1ccc2ccccc2c1	none
Cc1ccn2c(Nc3ccc4c(c3)OCO4)c(-c3ccc(O)cc3)nc2c1	GC-A act 47
COc1cc(CC(=O)OCC(=O)NC2CC2)cc(OC)c1OC	CTSL1 counter 46.1
O=C(Nc1cccc(-n2cnnn2)c1)c1cccs1	none
C=CCn1c(=O)c2c3c(sc2n2c(Nc4ccc(OC)cc4)nnc12)CCCC3	GC-A act 47.7, GC-B act 54.2
COc1cccc2cc(/C(C)=N/Nc3nc(-c4cc(C)ccc4C)cs3)c(=O)oc12	core dimer inh 75.8
COc1ccccc1-c1cc(C(F)(F)F)nc(N2CCCC2)n1	none
Cc1cc2nc(-c3cccc(NC(=O)c4ccc(Br)o4)c3C)oc2cc1C	CTSL1 counter 18.0
CC(=O)Oc1ccc(N2C(=O)C3C(C2=O)C(C(=O)c2ccc(Cl)cc2)N2CCCC32)cc1 (stereo not given)	none
Cc1cccc(-n2cnc3c(c2=O)c2nc4ccccc4nc2n3Cc2ccco2)c1	core dimer inh 59.9
CCN(c1ccccc1)c1cc2ccccc2c(=O)[nH]1	CTSL1 counter 51
COC(=O)CSc1cc(C)nc2ccc(OC)cc12	none
COc1cc(CN2CCN(c3cccc(C)c3C)CC2)cc(Br)c1O	none
O=C(NC1CCCCC1)C1CCC(=O)N(Cc2cccc(C(F)(F)F)c2)C1 (stereo not given)	none
CCCCNc1c(-c2cccc(SC3CCCCC3)c2)nc2ccc(Cl)cn12	none
c1ccc(-c2nc3cnccn3c2Nc2ccc3c(c2)OCCO3)cc1	GC-A act 45, GC-B act 36
S=C(c1ccc(-c2cccc(Cl)c2)o1)N1CCCCC1	none
CCn1ccnc1CNCc1ccc(OCC(O)CN(C)Cc2ccccc2)cc1 (stereo not given)	none
COc1cccc(N2C(=O)N(c3ccccc3Cl)C3CS(=O)(=O)CC32)c1 (stereo not given)	CTSL1 counter 17
CCOC(=O)CSc1nc2cccnc2n1-c1ccc(F)cc1	none
Oc1ccc(-c2nc3cnccn3c2Nc2ccc3c(c2)OCCO3)cc1	GC-A act 41
O=C(c1cnn2c(C(F)(F)F)cc(-c3ccc4c(c3)OCO4)nc12)N1CCCC1	GC-B act 44.8
O=C1S/C(=C\C=C\c2ccco2)C(=O)N1c1ccc(O)cc1	core dimer inh 51
CC(C)(C)c1ccc(C(=O)NC(=S)NCc2ccco2)cc1	none
CCOC(=O)CCC(NC(=O)c1cncc(O)c1)C(=O)OCC (stereo not given)	none
CC1=C(C(=O)Nc2ccccc2C)C(c2ccc(C)o2)n2c(s/c(=C/c3ccccc3)c2=O)=N1 (stereo not given)	core dimer inh 47.7
Cc1cc(Nc2cc(Cl)cc(Cl)c2)cc(=O)n1-c1cc(Cl)cc(Cl)c1	GC-B act 28.1 (no result: CTSL1 counter, core dimer inh)
COc1ccc(-c2nn(C)c3sc(C(=O)NCc4ccco4)cc23)cc1OC	none
NC(=O)CC[C@H](NC(=O)[C@H](Cc1ccccc1)n1c(=O)[nH]c2ccccc2c1=O)C(=O)N1CCC[C@H]1C(=O)O	none
CC(=O)c1ccc(N2CCN(C(=O)C3CCN(C(=O)Nc4ccccc4)CC3)CC2)cc1	none (no result: CTSL1 counter, core dimer inh)
O=C(Nc1ccc(CN2CCOCC2)cc1)c1ccc(-c2cccc([N+](=O)[O-])c2)o1	ARFGAP1 inh 36.7, ASAP1 inh 37.0
O=C(COC(=O)CNC(=O)c1ccccc1Cl)Nc1ncc(C(F)(F)F)cc1Cl	CTSL1 counter 20.8
COc1cc(OC)c(NC(=O)Cc2cccs2)cc1Cl	none
Nn1c(SCC(=O)NC(=O)NCc2ccco2)nnc1-c1ccc(OC(F)F)cc1	core dimer inh 79
Cc1ccc(S(=O)(=O)C(NC(=O)c2ccccc2)=C(Cl)Cl)cc1	none
NC(=S)N/N=C/c1ccc(-c2cc(Cl)cc(Cl)c2)o1	none
Cc1cccc(OC(=O)NCCOC(=O)N(O)c2ccc(Cl)cc2)c1	CTSL1 counter 19.3
O=C1C2C3C=CC(CC3)C2C(=O)N1c1ccccc1[N+](=O)[O-] (stereo not given)	CTSL1 counter 19
Cc1cc(C)c(-c2csc(NC(=O)C3=NN(c4ccccc4)C(=O)CC3)n2)c(C)c1	core dimer inh 46.2
